Data taken from ChEMBL document CHEMBL3627706, “Syntheses and evaluation of substituted aromatic hydroxamates and hydroxamic acids that target Mycobacterium tuberculosis” (2015).
Values after ≈ are worked out from the molar mass of the structure shown.

Key:
[1] = tested on: Mycobacterium tuberculosis; assay: Antimycobacterial activity against Mycobacterium tuberculosis in 7H12 medium by microplate alamar blue assay; format: functional
How it was run: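 Microplate alamar blue assay against M. tuberculosis in 7H12 medium (7H9 plus casitone, palmitic acid, albumin and catalase). MIC is reported in µM.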

[2] = tested on: Mycobacterium tuberculosis; assay: Antimycobacterial activity against Mycobacterium tuberculosis in GAS medium by microplate alamar blue assay; format: functional
How it was run: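 Microplate alamar blue assay against M. tuberculosis grown in glycerol-alanine-salts (GAS) medium. MIC is reported in µM.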

Bacillus spizizenii [3] = assay: Antibacterial activity against Bacillus subtilis ATCC 6633 after 21 hrs by Kirby-Bauer agar diffusion assay; format: functional
How it was run: (§1)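 Agar diffusion assay. Test solutions were made at 20 mM in DMSO and diluted 10-fold with MeOH to 2 mM. Plates were incubated at 37 °C for 21 h. Inhibition zone diameters are recorded in mm, with unclear or very unclear zones flagged.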

Staphylococcus aureus = assay: Antibacterial activity against Staphylococcus aureus SG511 after 21 hrs by Kirby-Bauer agar diffusion assay; format: functional; how it was run: as §1
Micrococcus luteus [4] = assay: Antibacterial activity against Micrococcus luteus ATCC 10240 after 21 hrs by Kirby-Bauer agar diffusion assay; format: functional; how it was run: as §1
Mycolicibacterium vaccae [5] = assay: Antibacterial activity against Mycobacterium vaccae IMET 10670 after 44 hrs by Kirby-Bauer agar diffusion assay; format: functional
How it was run: (§2)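 Test solutions for the agar diffusion assay were 20 mM in DMSO, diluted 10-fold with MeOH to 2 mM. M. vaccae plates were incubated at 37 °C for 44 h. Inhibition zones are recorded in mm, with unclear or very unclear zones flagged.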

Mycolicibacterium vaccae [6] = assay: Antibacterial activity against Mycobacterium vaccae IMET 10670 assessed as unclear inhibition zone after 44 hrs by Kirby-Bauer agar diffusion assay; format: functional; how it was run: as §2
Pseudomonas aeruginosa [7] = assay: Antibacterial activity against wild type Pseudomonas aeruginosa K799 after 21 hrs by Kirby-Bauer agar diffusion assay; format: functional; how it was run: as §1
Pseudomonas aeruginosa [8] = assay: Antibacterial activity against Pseudomonas aeruginosa K799/61 after 21 hrs by Kirby-Bauer agar diffusion assay; format: functional; how it was run: as §1
Escherichia coli [9] = assay: Antibacterial activity against Escherichia coli DC2 after 21 hrs by Kirby-Bauer agar diffusion assay; format: functional; how it was run: as §1
Pseudomonas aeruginosa [10] = assay: Antibacterial activity against wild type Pseudomonas aeruginosa K799 assessed as unclear inhibition zone after 21 hrs by Kirby-Bauer agar diffusion assay; format: functional; how it was run: as §1
Pseudomonas aeruginosa [11] = assay: Antibacterial activity against Pseudomonas aeruginosa K799/61 assessed as unclear inhibition zone after 21 hrs by Kirby-Bauer agar diffusion assay; format: functional; how it was run: as §1
Micrococcus luteus [12] = assay: Antibacterial activity against Micrococcus luteus ATCC 10240 assessed as very unclear inhibition zone after 21 hrs by Kirby-Bauer agar diffusion assay; format: functional; how it was run: as §1
Escherichia coli [13] = assay: Antibacterial activity against Escherichia coli DC2 assessed as unclear inhibition zone after 21 hrs by Kirby-Bauer agar diffusion assay; format: functional; how it was run: as §1
Mycolicibacterium vaccae [14] = assay: Antibacterial activity against Mycobacterium vaccae IMET 10670 assessed as very unclear inhibition zone after 44 hrs by Kirby-Bauer agar diffusion assay; format: functional; how it was run: as §2
Bacillus spizizenii [15] = assay: Antibacterial activity against Bacillus subtilis ATCC 6633 at 1.66 microg/ml after 21 hrs by Kirby-Bauer agar diffusion assay; format: functional; conditions: ATCC 6633, 21 h, read-out: DIZ
Pseudomonas aeruginosa [16] = assay: microbe, parasite or virus in culture; conditions: K799/61, 21 h, read-out: DIZ

| SMILES | MIC [1] [µM] | MIC [2] [µM] | diameter of the inhibition zone (DIZ) (Bacillus spizizenii [3]) [mm] | diameter of the inhibition zone (DIZ) (Staphylococcus aureus) [mm] | diameter of the inhibition zone (DIZ) (Micrococcus luteus [4]) [mm] | diameter of the inhibition zone (DIZ) (Mycolicibacterium vaccae [5]) [mm] | diameter of the inhibition zone (DIZ) (Pseudomonas aeruginosa [7]) [mm] | other results |
| --- | --- | --- | --- | --- | --- | --- | --- | --- |
| O=C(NOCc1ccccc1)c1ccccc1 | > 100 | 48.5 (≈ 11 µg/mL) | – | – | – | – | – | – |
| O=C(NOCc1ccccc1)c1ccc([N+](=O)[O-])cc1 | 90.4 (≈ 24.6 µg/mL) | 13.6 (≈ 3.7 µg/mL) | – | – | – | – | – | – |
| O=C(NO)c1ccc([N+](=O)[O-])cc1 | 7.79 (≈ 1.42 µg/mL) | 0.71 (≈ 0.129 µg/mL) | 0 | 0 | 0 | 30 | 13 | diameter of the inhibition zone (DIZ) (Mycolicibacterium vaccae [6]): 33 mm; diameter of the inhibition zone (DIZ) (Pseudomonas aeruginosa [8]): 0 mm; diameter of the inhibition zone (DIZ) (Escherichia coli [9]): 0 mm |
| O=C(NOCc1ccccc1)c1ccc(Cl)cc1 | 47.3 (≈ 12.4 µg/mL) | 15.5 (≈ 4.07 µg/mL) | 19 | 19 | 19 | 15 | 14 | diameter of the inhibition zone (DIZ) (Pseudomonas aeruginosa [8]): 14 mm; diameter of the inhibition zone (DIZ) (Escherichia coli [9]): 0 mm |
| C=CCONC(=O)c1ccccc1 | > 100 | > 100 | – | – | – | – | – | – |
| CC(C)(C)[Si](C)(C)ONC(=O)c1ccccc1 | > 50 | 24.3 (≈ 6.11 µg/mL) | 0 | 0 | 0 | 26 | 14 | diameter of the inhibition zone (DIZ) (Pseudomonas aeruginosa [10]): 18 mm; diameter of the inhibition zone (DIZ) (Pseudomonas aeruginosa [8]): 0 mm; diameter of the inhibition zone (DIZ) (Escherichia coli [9]): 0 mm |
| C=CCONC(=O)c1ccc([N+](=O)[O-])cc1 | > 100 | 37.6 (≈ 8.36 µg/mL) | – | – | – | – | – | – |
| O=C(NOCc1ccccc1)c1ccc(F)cc1 | > 100 | 42.3 (≈ 10.4 µg/mL) | – | – | – | – | – | – |
| CCOc1ccc(C(=O)NOCc2ccccc2)cc1 | > 100 | 47.3 (≈ 12.8 µg/mL) | – | – | – | – | – | – |
| O=C(NO)c1ccc(F)cc1 | > 100 | > 100 | – | – | – | – | – | – |
| CCOc1ccc(C(=O)NO)cc1 | 48.1 (≈ 8.71 µg/mL) | > 100 | 20 | 17 | 0 | 0 | 0 | diameter of the inhibition zone (DIZ) (Pseudomonas aeruginosa [11]): 14 mm; diameter of the inhibition zone (DIZ) (Escherichia coli [9]): 0 mm |
| O=C(NOCc1ccccc1)c1cc([N+](=O)[O-])cc(C(F)(F)F)c1 | > 100 | 10.7 (≈ 3.62 µg/mL) | 16 | 20 | 14 | 45 | 0 | diameter of the inhibition zone (DIZ) (Micrococcus luteus [12]): 20 mm; diameter of the inhibition zone (DIZ) (Pseudomonas aeruginosa [8]): 0 mm; diameter of the inhibition zone (DIZ) (Escherichia coli [9]): 0 mm |
| C=CCONC(=O)c1cc([N+](=O)[O-])cc(C(F)(F)F)c1 | > 100 | 43.2 (≈ 12.5 µg/mL) | – | – | – | – | – | – |
| CC(C)(C)[Si](C)(C)ONC(=O)c1cc([N+](=O)[O-])cc(C(F)(F)F)c1 | > 100 | > 100 | 20 | 0 | 0 | 14 | 0 | diameter of the inhibition zone (DIZ) (Pseudomonas aeruginosa [8]): 0 mm; diameter of the inhibition zone (DIZ) (Escherichia coli [13]): 17 mm |
| COC(=O)c1cc([N+](=O)[O-])cc(C(F)(F)F)c1 | > 100 | 30 (≈ 7.46 µg/mL) | – | – | – | – | – | – |
| O=C(NO)c1cc([N+](=O)[O-])cc(C(F)(F)F)c1 | 19.5 (≈ 4.87 µg/mL) | > 100 | – | – | – | – | – | – |
| O=C(NOCc1ccccc1)c1cc(Br)cc(C(F)(F)F)c1 | > 100 | 80.5 (≈ 30.1 µg/mL) | 17.5 | 20 | 16 | 26 | 0 | diameter of the inhibition zone (DIZ) (Mycolicibacterium vaccae [6]): 32 mm; diameter of the inhibition zone (DIZ) (Pseudomonas aeruginosa [8]): 0 mm; diameter of the inhibition zone (DIZ) (Escherichia coli [9]): 10 mm |
| O=C(CC(=O)OCc1ccccc1)NOCc1ccccc1 | 86.6 (≈ 25.9 µg/mL) | 27.1 (≈ 8.11 µg/mL) | – | – | – | – | – | – |
| CC(C)(C)[Si](C)(C)ONC(=O)CC(=O)OCc1ccc([N+](=O)[O-])cc1 | > 100 | 3.04 (≈ 1.12 µg/mL) | – | – | – | – | – | – |
| C=CCONC(=O)CC(=O)OCc1ccc([N+](=O)[O-])cc1 | 98.7 (≈ 29 µg/mL) | 98.6 (≈ 29 µg/mL) | – | – | – | – | – | – |
| O=C(CC(=O)OCc1ccc([N+](=O)[O-])cc1)NO | > 100 | > 100 | – | – | – | – | – | – |
| O=C(NO)c1ccc(Cl)cc1 | > 100 | > 100 | 0 | 0 | 0 | – | 0 | diameter of the inhibition zone (DIZ) (Mycolicibacterium vaccae [14]): 15.5 mm; diameter of the inhibition zone (DIZ) (Pseudomonas aeruginosa [11]): 18 mm; diameter of the inhibition zone (DIZ) (Escherichia coli [9]): 16 mm |
| O=C(O)c1cn(C2CC2)c2cc(N3CCNCC3)c(F)cc2c1=O [CIPROFLOXACIN] | – | – | – | 18 | 0 | 20 | 23 | zone of inhibition at 1.66 µg/mL (Bacillus spizizenii [15]): 19 mm; diameter of the inhibition zone (DIZ) (Pseudomonas aeruginosa [8]): 19 mm; zone of inhibition at 1.66 µg/mL (Pseudomonas aeruginosa [16]): 26 mm |
| CO[C@H]1/C=C/O[C@@]2(C)Oc3c(C)c(O)c4c(O)c(c(/C=N/N5CCN(C)CC5)c(O)c4c3C2=O)NC(=O)/C(C)=C\C=C\[C@H](C)[C@H](O)[C@@H](C)[C@@H](O)[C@@H](C)[C@H](OC(C)=O)[C@@H]1C [RIFAMPIN] | 0.03 (≈ 0.0247 µg/mL) | < 0.016 | – | – | – | – | – | – |
